Screens: PubChem, several laboratories
Rows were chosen to be rich in hits. Some 4% of all compounds tested hit in one or more screens of this group.
Granule exo inh: lytic granule exocytosis inhibition. inhibition, % at 10 µM. 360,000 tested, 0.66% active. TALL-104 LAMP-1 surface exposure, flow cytometry; cells stimulated with thapsigargin and PMA;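 active = inhibition above about 55%, limit read from the data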
CHOP UPR activ: apoptotic UPR (CHOP) activation; CHO-CHOP luciferase reporter, luminescence; percent of tunicamycin response over DMSO baseline; AID 449763; 330,000 tested, 0.34% active; activation, % at 10 µM;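 active = at 10 µM dose, activation of 40% or more, normalized to positive control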
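assay system = CHO CHOP reporter cells | amount = 500 CHO-CHOP cells per well | buffer or medium = F12 with 10% FBS | incubation = 16-18 h cell attachment, then 6 h compound exposure, 37 °C | detection = luminescence read with Steady-Glo | read-out = percent activation relative to tunicamycin control | controls = tunicamycin high control, DMSO low control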
XBP1 UPR activ: adaptive UPR (XBP1) activation | CHO-XBP1 luciferase reporter, IRE1-XBP1 UPR activation, luminescence; percent of tunicamycin response, DMSO as zero | activation, % at 20 µM | 330,000 tested, 0.33% active;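 active = versus positive control, 20 µM dose yields 30% or more activation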
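Material: IRE1-XBP1 luciferase reporter CHO line / Quantity: one thousand reporter cells per well / Buffer or medium: F12 with 10% serum / Compound: 20 µM single concentration, DMSO 1% / Times: 6 h treatment, 37 °C / Detection: Steady-Glo luciferase glow luminescence, 10 min after reagent addition / Benchmarks: tunicamycin high, DMSO low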
Mdm2 MdmX PPI: inhibitors of human Mdm2/MdmX interaction; 330,000 tested, 3% active; AID 485346; inhibition, % at 8 µM; O15151+Q00987; SaOS-2 split-luciferase Mdm2/MdmX complementation, luminescence;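 active = inhibition of at least 50% at 8 µM in the primary screen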
ABHD5-PLIN5 inh: ABHD5-PLIN5 protein interaction inhibition; Q00G26+Q8WTS1; Split G. princeps luciferase complementation, luminescence, 4 h; inhibition, % at 4 µM; 360,000 tested, 0.78% active;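 active = inhibition above the mean inhibition across every tested compound plus 3 SD, cut at about 22% in these data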
Of the large screens only hits and unclear results are named; the others gave an inactive call; ! = a repeat was not active.

COc1ccc(NC(=O)CCNC(=O)Cn2ccc3ccccc3c2=O)cc1OC	none
C#CCOCCOCCOCCNc1nc(N2CCN(C(=O)CCCCCCCCCCNC(=O)[C@@H](CCSC)n3cc(CCO)nn3)CC2)nc(N2CCN(C(=O)CCCCCCCCCCNC(=O)[C@H](CCCN=C(N)N)n3cc(C[C@@H](C)CC)nn3)CC2)n1	ABHD5-PLIN5 inh 64
Cc1cccc(N2CCN(C(=S)Nc3ccc4nc(N5CCN(C)CC5)cc(C)c4c3)CC2)c1C	Granule exo inh 63 (no result: CHOP UPR activ, XBP1 UPR activ, Mdm2 MdmX PPI)
COc1ccc(-c2ccc(=O)n(Cc3c(F)cccc3Cl)n2)cc1	none
CN(c1ccccc1)c1nc(N)c([N+](=O)[O-])c(Nc2ccccc2F)n1	Granule exo inh 76
Nc1nc(N)c2cc(Sc3ccc(Cl)cc3)ccc2n1	none (no result: CHOP UPR activ, XBP1 UPR activ, Mdm2 MdmX PPI)
Cc1cccc(N/N=C/c2ccc(C)s2)c1	Granule exo inh 61
CCOc1ccc(-c2csc(NNC3=NCCCCC3)n2)cc1	Granule exo inh 56
COc1cc2nc(CN(C)Cc3ccc(Cl)cc3)[nH]c(=O)c2cc1OC	none
COc1cc(OC)c(C(=O)C=Cc2ccc(OC)c(OC)c2)c(OC)c1	Granule exo inh 73 (no result: CHOP UPR activ, XBP1 UPR activ, Mdm2 MdmX PPI)
CCCCC[C@H](C)N1C[C@H](COCc2ccccc2)Oc2cc(N3CC[C@@H](O)C3)ccc2S1(=O)=O	none (no result: CHOP UPR activ, XBP1 UPR activ, Mdm2 MdmX PPI)
CN(Cc1ccccc1)c1nc(N)nc(Cl)c1C=O	none
COc1cc(/C=C2\SC(=O)N(CCNC(=O)c3c(C)noc3C)C2=O)cc(OC)c1OC	none
CCOC(=O)C1CCN(c2ncnc3c2[nH]c2cccc(OC)c23)CC1	none
c1ccc(C(c2nnnn2C2CCCC2)N2CCCCCC2)nc1 (centres undefined)	none
Cn1c(=O)cc(OCC(=O)NCc2ccccn2)c2ccccc21	ABHD5-PLIN5 inh 73
CCC(C(=O)OCC(=O)Nc1ccc(SC(F)F)cc1)c1ccccc1 (centres undefined)	Granule exo inh 73 (no result: CHOP UPR activ, XBP1 UPR activ, Mdm2 MdmX PPI)
O=C(CN1C(=O)c2cccc3cccc1c23)Nc1ccccc1C(=O)NCc1ccco1	ABHD5-PLIN5 inh 23
Cc1cc(F)ccc1NCC(=O)Nc1ccc(Br)cc1C	none
Cc1cccc(C)c1NC(=O)CSc1nnc(-c2ccco2)c(-c2ccco2)n1	ABHD5-PLIN5 inh 23
CC(/C=C/c1ccco1)=N\NC(=O)CNc1ccc2ccccc2c1	Granule exo inh 100
COc1ccccc1CNC(=O)[C@H](CCSC)NC(=O)[C@@H]1Cc2ccccc2CN1	none
Cc1cc(C)cc(OCC(O)Cn2nc(C)cc2C)c1 (centres undefined)	none
C=CCN1C(=O)C(C(C)CC)NC1=S (centres undefined)	none
Cc1cccc(/C=N/NC(=O)c2ccccc2OCc2cccc(Br)c2)n1	Granule exo inh 74
O=C(O)c1cc(Nc2cc(Cl)c3nonc3c2[N+](=O)[O-])ccc1O	ABHD5-PLIN5 inh 23
Cc1sc2c3ccsc3ccc2[n+]1C	Granule exo inh 56
COc1cc2c(C#N)c(N3CCN(C)CC3)nc(N)c2c(N)n1	none
COc1ccc2[nH]c(=O)c(CN(C3CCCCC3)C(c3nnnn3Cc3ccco3)C(C)C)cc2c1 (centres undefined)	ABHD5-PLIN5 inh 46
Cc1ccc(N=c2ssnc2Cl)cc1	Granule exo inh 95
NS(=O)(=O)c1cccc(NC(=O)CSc2nc3ccccc3c(=O)n2Cc2ccco2)c1	none
CCc1nnc(NC(=O)CSc2nnc(CNc3cccc(Cl)c3)n2CC)s1	none
Cc1nc(S/C(=C/c2ccc(-c3ccc(Cl)cc3)o2)C(=O)O)n[nH]1	Granule exo inh 69
O=C(O)c1cc(-c2ccco2)nc2ccc(Br)cc12	ABHD5-PLIN5 inh 29!
N#CCSc1nnc(COc2cccc3ccccc23)n1-c1ccccc1	none
Cc1cccc(NC(=O)CN2C(=O)N/C(=C/c3cc(C)n(C(C)C)c3C)C2=O)c1	none
Cc1nn(C)cc1CNC(=O)C1CCC(=O)N(Cc2cccc(C(F)(F)F)c2)C1 (centres undefined)	none
COc1ccccc1-n1c([S-])c(C(=O)Nc2ccccc2C(F)(F)F)[n+]2ccc(C(=O)NCCO)cc12	Granule exo inh 63
COc1ccccc1CNC(=O)c1cccc(-c2ccc(C)c3ccccc23)n1	none (no result: Granule exo inh, ABHD5-PLIN5 inh)
CC(=O)c1cccc(CN2CCCC(C(=O)Nc3ccc(-c4ccco4)cc3)C2)c1 (centres undefined)	ABHD5-PLIN5 inh 30
C=C(CN(C)C)C(=O)c1cc(C)ccc1C	ABHD5-PLIN5 inh 67 (no result: CHOP UPR activ, XBP1 UPR activ, Mdm2 MdmX PPI)
CC(=O)c1cccc(S(=O)(=O)NC2CC2)c1	none
Cc1cccn2c(=O)c(C(=O)NC3CCCCC3C)c(O)nc12 (centres undefined)	none
O=C(N/N=C/c1cc(Br)c(O)c(Br)c1O)c1cccnc1	Granule exo inh 65
COc1ccc(-c2nnn(CC(=O)OC3CCCCC3)n2)cc1OC	none
Cc1cc(/C=C2/C(=N)N3C(c4ccccc4)=CSC3=NC2=O)c(C)n1-c1ccc(Cl)cc1	Granule exo inh 60 (no result: CHOP UPR activ, XBP1 UPR activ, Mdm2 MdmX PPI)
CCN(CC)C(=O)[C@H]1C[C@H](CC(=O)NCc2ccc(OC)c(OC)c2)C(=O)N2CCc3c([nH]c4cc(-c5ccco5)ccc34)[C@]12C	ABHD5-PLIN5 inh 23
COc1ccc(C2Nc3ccccc3C(=O)N2Cc2ccco2)cc1COc1ccccc1F (centres undefined)	ABHD5-PLIN5 inh 23
CCOCC(=O)NC1CCc2cc(OC(=O)COCC)c(OC)c(OC)c2-c2ccc(SC)c(=O)cc21 (centres undefined)	none (no result: CHOP UPR activ, XBP1 UPR activ, Mdm2 MdmX PPI)
COc1ccc(N=C2NC(=O)/C(=C\C=C\c3ccco3)S2)cc1	ABHD5-PLIN5 inh 22
N=c1c(C(=O)NCc2ccccc2)cc2c(=O)n3ccccc3nc2n1Cc1ccco1	ABHD5-PLIN5 inh 26
COCCn1c(SCC(=O)Nc2cc(C(C)(C)C)nn2-c2ccccc2)nc2ccccc2c1=O	none
Fc1ccccc1-c1ccc(/C=N/Nc2nc3ccccc3[nH]2)o1	Granule exo inh 70
O=C(/C=C/c1cccc([N+](=O)[O-])c1)c1ccc2c(c1)OCCO2	ABHD5-PLIN5 inh 23
CCOc1ccccc1Nc1ncnc2ccc(Br)cc12	none
Clc1nc(Nc2ccc(N3CCOCC3)cc2)c2ccccc2n1	none
COc1ccc(NC(=O)c2cc3ccc(O)cc3o/c2=N\O)cc1	Granule exo inh 66
C=CCOC(=O)C1=C(C)NC(=S)NC1/C=C/c1ccccc1 (centres undefined)	Granule exo inh 66
Nc1c(Cl)cc(C2=NCCn3nc4ccccc4c32)cc1Cl	none
Cc1ccc(S(=O)(=O)n2nc(OC(=O)c3c(F)cccc3Cl)cc2N)cc1	Granule exo inh 78
C#CCOCCOCCOCCNc1nc(N2CCN(C(=O)CCCCCCCCCCNC(=O)[C@@H](CCSC)n3cc(CCO)nn3)CC2)nc(N2CCN(C(=O)CCCCCCCCCCNC(=O)[C@H](CCC(=O)O)n3cc(CCCCCN)nn3)CC2)n1	ABHD5-PLIN5 inh 41
Cc1ccc(C2CC(c3ccco3)n3ncnc3N2)cc1 (centres undefined)	none
CC[C@H](C)[C@@H](N)C(=O)NC[C@H]1O[C@@H](n2cnc3c(=O)[nH]c(N)nc32)[C@H](O)[C@@H]1O	none (no result: CHOP UPR activ, XBP1 UPR activ, Mdm2 MdmX PPI)
O=C(Nc1ccc2nc(-c3ccco3)c(-c3ccco3)nc2c1)NC1CC1	ABHD5-PLIN5 inh 26
O=[N+]([O-])c1ccc(Sc2cccc[n+]2[O-])c2nonc12	Granule exo inh 96, ABHD5-PLIN5 inh 86 (no result: CHOP UPR activ, XBP1 UPR activ, Mdm2 MdmX PPI)
c1ccc2c(c1)CC(N1CCCCC1)c1ccccc1S2 (centres undefined)	none
Cc1cc(C)c(S(=O)(=O)/N=C2/C=C(SCC(=O)O)C(=O)c3ccccc32)cc1C	Granule exo inh 79
C=C1CC2(CC(c3ccccc3)OC(c3ccccc3)C2)OC1=O (centres undefined)	ABHD5-PLIN5 inh 23 (no result: CHOP UPR activ, XBP1 UPR activ, Mdm2 MdmX PPI)
O=C(Nc1cccc(C(F)(F)F)c1)c1ccc2nc(-c3ccco3)c(-c3ccco3)nc2c1	ABHD5-PLIN5 inh 38
